Columns and labels:
[1] = Cytotoxicity against mouse peritoneal macrophages assessed as increase in metabolic activity at 150 uM after 24 hrs by MTT assay; assay type: ADME, cell-based; settings: peritoneal macrophage cell
Method in brief: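 Cells seeded at 40,000/well in 96-well plates, overnight 37°C 5% CO2, then treated 24 h in fresh DMEM. MTT (4 mg/ml stock in PBS) added for up to 3 h. Formazan solubilized overnight at 37°C in SDS/dimethylformamide/acid lysis buffer, OD read at 575 nm. Paired t tests.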

J774.A1 [2] = assay: Drug uptake in mouse J774A.1 cells assessed as total peptide concentration at 150 uM after 24 hrs at 4 degC by HPLC analysis; settings: J774A.1, 24 h
J774.A1 [3] = assay: Drug uptake in mouse J774A1 cells assessed as total peptide concentration at 50 uM after 5 hrs at 4 degC by HPLC analysis; assay type: ADME, cell-based; settings: j774.a1, 5 h
Method in brief: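 J774A.1 cells were seeded at 300,000 per well and allowed to adhere for 24 h at 37°C in 5% CO2. Medium was replaced with DMEM containing unlabeled peptide, and cells were held at 37°C or 4°C. After three washes in ice-cold PBS, cells were lysed in NP-40 buffer and debris spun out. Reverse-phase HPLC was read at 280 nm. Peaks at 17.5 and 17.75 min were integrated against a standard curve. Intracellular mM was calculated from 300,000 cells at 1 pl each, using monomer mass.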

[4] = Cytotoxicity against mouse peritoneal macrophages assessed as dead cells at 150 uM by propidium iodide assay; assay type: cell-based; settings: peritoneal macrophage cell
Method in brief: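 Cells seeded at 300,000/well and allowed to adhere, then given fresh DMEM with or without peptide for 24 h. Cells trypsinized, stained with a mammalian Live/Dead viability/cytotoxicity kit and analyzed by flow cytometry. Wilcoxon exact test.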

SMILES: N=C(N)NCCC[C@@H](NC(=O)[C@@H](CS)NC(=O)[C@@H](Cc1ccc(O)cc1)NC(=O)[C@@H](Cc1c[nH]c2ccccc12)NC(=O)[C@@H](CCCNC(=N)N)NC(=O)[C@H](N)Cc1c[nH]c2ccccc12)C(=O)O
- Activity [1]: 18%
- Drug uptake (J774.A1 [2]): 47.7 mM
- Drug uptake (J774.A1 [3]): 1.2 mM
- Activity [4]: 9.2%

Reference: ChEMBL document CHEMBL1255440, “An antimicrobial peptide that targets DNA repair intermediates in vitro inhibits Salmonella growth within murine macrophages” (Antimicrob Agents Chemother, 2010)
